Measurements as given in the EternaBench riboswitch data.

Tested on: MS2 coat protein
Assay: apparent Kd, MS2 coat protein; higher = weaker binding; RNA-MaP array; FMN 200 µM where present
Procedure, shortened: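 The apparent Kd is reported as the median of filtered per-cluster binding-curve fits. To get these curves, designs transcribed by stalled E. coli RNA polymerase on Illumina sequencing-chip clusters were titrated with SNAP-549-labelled MS2 coat protein from 0.7 or 1.5 nM, doubling to 3 µM. Titrations were run without and then with constant ligand in 100 mM Tris-HCl pH 7.5, 80 mM KCl, 4 mM MgCl2, BSA, DTT, yeast tRNA and Tween-20, and green signal was normalised to red-channel RNA signal and control-cluster median Fmax.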

[1] = designed as: ON switch for flavin mononucleotide, no ligand
[2] = ligand present: flavin mononucleotide, designed as: ON switch for flavin mononucleotide
[3] = designed as: OFF switch for flavin mononucleotide, no ligand
[4] = ligand present: flavin mononucleotide, designed as: OFF switch for flavin mononucleotide

Sequence | apparent Kd [1] [µM] | apparent Kd [2] [µM] | apparent Kd [3] [µM] | apparent Kd [4] [µM]
CUGCUUCCCAGUAUGGGUAUUUUUACAGAAGGCCAGGCACAUGAGGAUCACCCAUGUCAAGUUUUGGAGGAUAUGUUAUUGUCG | 0.00853 | 0.00472 |  | 
CCCAAACUUGGGCUUGGUUGUGCAUAGGAUAUCCUUGGACAUGAGGAUCACCCAUGUACAACUGUGGAGAAGGGUGCAGGACCU | 0.0391 | 0.0164 |  | 
AGGUGUCCUGAGAGAUUUCUCCACAUGAGGAUCACCCAUGUAGAGGAUAUCGACGCUGUGCGGUUCGAGAAGGCUACACUAAUU |  |  | 0.00685 | 0.0424
UCUCGACAUGAGGAUCACCCAUGUCAGGAUAUUGUGUUUUGGGUUUUUUACCUUUUGGCAAGAAGGGAUGUGUG |  |  | 0.023 | 0.0221
CCGAAACCUCAGAAGGACCACAUGAGGAUCACCCAUGUCAAGCAAAACGGUAGGAUAUGAGGGAAAAGUCGGUGUACCCGACAG | 0.00893 | 0.00576 |  | 
UUUUACUUAGGAUAUACAUUUUUUUAUUUAUUUAUAAUAUUACAUGAGGAUCACCCAUGUAGAAGGGAGAUUUU |  |  | 0.077 | 0.0634
UUACCUCAUGAGAAGGACAUGAGGAUCACCCAUGUAGGAUAUCGUGGGACACUGGAAUUGAAUCUUCGGAUUCAAUAACUGUAU | 0.349 | 0.0262 |  | 
GGUACCAUCACAGGAUAUGCUUUUCUUUGGGAAGCAGAAGGGUGUAACAUGAGGAUCACCCAUGUGGUGCCAGGGCGUUAGCCC | 0.188 | 0.0168 |  | 
UUGUUGUAUGUAGGAUAUGCAUAUUGUUAUUAUGCAGAAGGACAUGAGGAUCACCCAUGUAUGUUAUUAUUAUGUGUUAUGUGU |  |  | 0.0393 | 0.0639
UGGUACUAGGGAGGAUAUGGGAAGAUACAUGAGGAUCACCCAUGUUUAAGGAUGCCGAGAGGCAACUAGAAGGCCCUAGUACCU | 0.851 | 0.097 |  | 
CGAUAUAUGAAGGGCGAAAGCCCACAUGAGGAUCACCCAUGUAGAAGGCGAUCCGCAACGCGGAUCGAGGAUAUAUAGUAUACA |  |  | 0.00948 | 0.0104
GAGUGGAGGUAAGGAUAUACAAUGAUAAUCACAGUAGAAGGUACUAACAUGAGGAUCACCCAUGUAGGACUAUACCAGAGAGGG | 0.0174 | 0.018 |  | 
GUGGCUAGUGCAGGAUAUCGGCGCGUGUAGUGCCGAGAAGGGCACAUGAGGAUCACCCAUGUGAUCAAUCACUGCUAAGGCCGC |  |  | 0.00519 | 0.00537
GUGCUCGUGUGAGGAUAUGCUUCCGUUUCGGCUGCAGAAGGUACUAUUAUACAUGAGGAUCACCCAUGUCUCUUUUCUUCGGUG | 0.0331 | 0.0337 |  | 
GGGUACAUCGGAGGAUAUCAUGUAAAUACAUGAGGAUCACCCAUGUCGACGGAGACAUCGGAGAUUGAGAAGGCCGAUGUACCG | 0.0422 | 0.367 |  | 
AUUAAUAAGUAGAAGGACGGAGAGUAUGAAGUCGUAGGAUAUACAUAAGACAUGAGGAUCACCCAUGUAUGUAUUUUGGGUAUG |  |  | 0.0129 | 0.0129
GGAGCUCCUGACAUGAGGAUCACCCAUGUUCACUUAUUAAAUCAGGAUAUCGUCUCGAAACGAGACGAGAAGGGAUAUGCUCCU | 0.00767 | 0.00701 |  | 
UUUAUAAUAAGAUCAAUUAAUUAACAUGAGGAUCACCCAUGUGAGGAUAUCAGCUCGUGUAGAGCUGAGAAGGCACAAUAUAAG |  |  | 0.0438 | 0.0693
GAUCAACAUGAGGAUCACCCAUGUCAGGAUAUGAUACUAUGUACUUCGGUACAUAGUAUCAGAAGGGACAGAUC |  |  | 0.122 | 0.296
GUGUAGUUAGGAUAUGCUGGAAUCUAGCGAAGCUAGGUUCCACAUGAGGAUCACCCAUGUAGAAGGGACUACAC |  |  |  | 0.073
GUGCGGAACCUAGGAUAUCCGGCAUGGACAGGUGGUAAGUCUCCCACAUGAGGAUCACCCAUGUAGGAGAAGGAGGAUCACGGA |  |  | 0.00646 | 0.00607
CGUGUAAACUCAGGAUAUCCUGCGAGCAACGGGUAUUGAGUCUUCACAUGAGGAUCACCCAUGUAGGAGAAGGGAGGUACAAAA |  |  | 0.0726 | 0.187
CAGUACUGAGGAUAUACAUGAGGAUCACCCAUGUGCUCUAGCUAGGAUACUAGCAUUAGUAGAAGGCAGUACUG |  |  | 0.015 | 0.136
GGGCCCGAGGUGAGGAUAUUGUGCAUGGCGAGUGACAAGAAGGUACAUGAGGAUCACCCAUGUGAUACCGACCU |  |  | 0.451 | 0.371

Sequence | apparent Kd [1] [µM] | apparent Kd [2] [µM] | apparent Kd [3] [µM] | apparent Kd [4] [µM]
AUCGACAGUGUCAGGAUAUCUCACCCGAGUGGGCGAGAGAAGGGACAUGAGGAUCACCCAUGUGCGUUCUCUAA |  |  | 0.0275 | 0.174
UCGUGAAGGAUAGGAUAUGGACAUGAGGAUCACCCAUGUACAUGGGAAUGUAUACUGAAUUUGUACUAGAAGGGUUACAUAAAU |  |  | 0.0498 | 0.0367
CAUCAUCAAGUGAGGAUAUCGUCAAAUCAAUCAAACGAGAAGGCACAUGAGGAUCACCCAUGUCGACUCAUCAA |  |  | 0.0183 | 0.0249
ACAUGAGGAUCACCCAUGUGUACAUAGGAUAUUGAUGAUUAUGGUUUAAGAAAAGUAAUUGCCCACAAGAAGGAUGCCUCAUCU | 0.0365 | 0.0277 |  | 
UGCUGUGUCAGAGGAUAUACUACUAUAAUCCAUUGCAAAUAGCGAUGGACAUGAGGAUCACCCAUGUAGAAGGCUGUCACAGCA |  |  | 0.0466 | 0.178
ACCUUACAUGAGGAUCACCCAUGUCAGGAUAUCUCGGGCGGCCAAGGGCCGGCCGCCCAGAGAAGGGACGAGGA |  |  | 0.0145 | 0.0137
GGAUAGGACAGAGGAUAUACGUGCUAGAGAUAGUAGCAAAAUUUCCUCACAUGAGGAUCACCCAUGUAGAAGGCUGUCCUAUCG |  |  | 0.0196 | 0.365
UUACUCAUGUAAGGAUAUGCAGCCGUUUCGGCUGCAGAAGGUACUAUAAUACAUGAGGAUCACCCAUGUCUAUAAACUAAAGAC | 0.0843 | 0.0457 |  | 
AAAACGAUGUGAGGAUAUCACCGCUGUGACGGCUGAGAAGGCACAUGAGGAUCACCCAUGUGCAGGCGUGUGUGGGUAAUCCAA |  |  | 0.186 | 0.139
AGAUAACACCAGAAGGACAUGAGGAUCACCCAUGUAGGAUAUGGGCAUCACUCGAGAAAGAAAAGACCAAAUGGACACAUGGUC | 0.162 | 0.0128 |  | 
AGACGGAUCCGCGGUCGAUGCUAACUAGAAGGGCAGGUCACAUGAGGAUCACCCAUGUAGUAUAUGUAGGAUAUAGGAAGCGUG | 0.0952 | 0.0209 |  | 
GCAGAAAGUGUAGGAUAUAGAAAUUAGCGGAAACGCAAUACAUGAGGAUCACCCAUGUUUCCUCACUAGAAGGGCAAAAGCUGC |  |  | 0.0168 | 0.0141
GUCAGCUCGUGAGGAUAUACAACACUGCUUCGGCAGUGUAUUAAGAUCACAUGAGGAUCACCCAUGUAGAAGGCACUAGCUGAU |  |  | 0.0139 | 0.256
AGCUACGUUUCGUAGCAGUGUCAUCGAGAAGGCUCAGAUACAUGAGGAUCACCCAUGUUAACAUGGGAGGAUAUCGAUGAUACA | 0.0653 | 0.0084 |  | 
UUAAAUCAUGUAGGAUAUGCAUGGCGAAGCUACGCAGAAGGACAUGAGGAUCACCCAUGUUAUAGCUACCCAGUUAGGUGGCAA |  |  | 0.0822 | 0.189
AUCAGCUCGUCAGGAUAUUCGUCACUGCGUCAGCAGUGUGGUAAGAUCACAUGAGGAUCACCCAUGUAGAAGGGACGAGCUGAU |  |  | 0.00823 | 0.0192
GGUGGACAUGAGGAUCACCCAUGUGAGGAUAUCGGCUGGUACGUGUUGGCUGGCAUCUCGAGAAGGCACAUAGU |  |  | 0.0809 | 0.18
CUGAUGUGAGGAUAUCGGGCUACAGCCCUGCUGCUAGCAAACGAGAAGGCACAUGAGGAUCACCCAUGUAAGAA |  |  | 0.024 | 0.0286
CUAGAAAGGACAGGAUAUCGGGAUCGAACACCCGACAUGAGGAUCACCCAUGUCGCAAAAGAUAGCGAGAAGGGUCGGACACAA | 0.0458 | 0.0141 |  | 
UGAUAGGACAGAGGAUAUACAGAUAGGAUCUACUAUCCUCCUUAAAUAACAUGAGGAUCACCCAUGUAGAAGGCUGUCCUAUCU |  |  | 0.0265 | 0.182
AUCAUCUUAUCAGGAUAUGCGAGUCGACGAAAGUAGACAAUCUUGAUAACAUGAGGAUCACCCAUGUAGAAGGGAUGAGAUGAU |  |  | 0.0481 | 0.0517
ACAUGAGGAUCACCCAUGUGUACAUAGGAUAUUGAGGAUUAGGGAUAAAGUGAAGAGAUUGCCCACAAGAAGGAUGAAAGUGUU | 0.00982 | 0.00882 |  | 
GUGGUCAGACAUGAGGAUCACCCAUGUGGAAUAAAUAAGGAGAAGGAUAUGCAAUAUAGGAUAUAGUAGAAGGUCUGGUUGGUG | 0.0835 | 0.0973 |  | 
CGAUAGUGUAGUUAUCCGUAGCGAACAUGAGGAUCACCCAUGUAGGAUAUGUUACUAAACUAGUAACAGAAGGGCAUGAGUCUU |  |  | 0.0286 | 0.0756
